Experiments:
Adenosine receptor A1 = molecular target: T1, Adenosine receptor A1 (Bos taurus, UniProt P28190); experiment: Displacement of [3H]DPCPX from bovine cerebral cortex adenosine A1 receptor; assay type: tissue-based
T1 sequence (P28190 whole entry): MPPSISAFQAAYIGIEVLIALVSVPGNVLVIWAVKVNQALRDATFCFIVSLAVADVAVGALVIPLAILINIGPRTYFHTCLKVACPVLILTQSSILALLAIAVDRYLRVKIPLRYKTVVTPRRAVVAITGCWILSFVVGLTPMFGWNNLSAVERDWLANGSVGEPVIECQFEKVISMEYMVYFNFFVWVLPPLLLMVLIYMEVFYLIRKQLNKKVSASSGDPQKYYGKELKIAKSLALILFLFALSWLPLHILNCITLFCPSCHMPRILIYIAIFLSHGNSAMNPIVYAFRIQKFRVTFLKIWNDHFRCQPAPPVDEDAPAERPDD
Summary of the method: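 Nonspecific binding defined with CPA. Reaction stopped by dilution with ice-cold 50 mM Tris-HCl, then GF/C filtration and three washes. Bound radioactivity counted by liquid scintillation. Each test repeated until at least three consistent results were obtained and averaged for Ki.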

[1] = molecular target: Adenosine receptor A2a (Homo sapiens) (UniProt P29274); experiment: Displacement of [3H]ZM-241385 from human recombinant adenosine A2A receptor expressed in CHO cells at 1 uM; assay type: cell-based
Summary of the method: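 Membranes from CHO cells expressing recombinant human A2A receptor incubated 120 min at 25 °C with 4 nM [3H]ZM241385 and a single compound concentration, in duplicate, in Tris-HCl buffer. Nonspecific binding defined with NECA. Percent inhibition of specific binding recorded.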

[2] = molecular target: T2, Adenosine receptor A3 (Homo sapiens) (UniProt P0DMS8); experiment: Displacement of [3H]NECA from human recombinant adenosine A3 receptor expressed in CHO cells at 1 uM; assay type: cell-based
T2 sequence (whole entry): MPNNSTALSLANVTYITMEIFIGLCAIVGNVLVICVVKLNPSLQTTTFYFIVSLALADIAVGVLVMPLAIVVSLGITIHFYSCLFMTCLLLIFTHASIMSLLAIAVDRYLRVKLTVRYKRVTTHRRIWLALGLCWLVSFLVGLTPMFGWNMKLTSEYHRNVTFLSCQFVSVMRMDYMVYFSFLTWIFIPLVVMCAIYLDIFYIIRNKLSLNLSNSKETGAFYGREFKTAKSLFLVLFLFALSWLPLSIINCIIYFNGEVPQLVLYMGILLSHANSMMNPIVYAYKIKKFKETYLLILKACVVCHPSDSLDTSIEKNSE
Summary of the method: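 Membranes from CHO cells expressing recombinant human A3 receptor incubated 120 min at 25 °C with 6 nM [3H]NECA and a single compound concentration, in duplicate, in Tris-HCl buffer. Nonspecific binding defined with R-PIA. Percent inhibition of specific binding recorded.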

Adenosine receptor A2a (Homo sapiens), sequence (P29274 whole entry): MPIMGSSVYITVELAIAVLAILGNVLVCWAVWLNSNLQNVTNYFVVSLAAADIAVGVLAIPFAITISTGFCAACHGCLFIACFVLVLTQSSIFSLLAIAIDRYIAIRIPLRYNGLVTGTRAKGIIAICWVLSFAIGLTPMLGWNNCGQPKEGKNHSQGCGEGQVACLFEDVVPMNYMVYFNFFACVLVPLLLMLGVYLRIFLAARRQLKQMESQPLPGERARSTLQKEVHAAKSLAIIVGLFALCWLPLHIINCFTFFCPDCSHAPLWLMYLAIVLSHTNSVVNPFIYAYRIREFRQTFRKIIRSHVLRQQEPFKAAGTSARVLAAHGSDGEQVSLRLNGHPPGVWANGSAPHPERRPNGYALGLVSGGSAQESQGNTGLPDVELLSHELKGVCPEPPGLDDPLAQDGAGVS

Structure (SMILES)	Ki (Adenosine receptor A1) [nM]	inhibition [1] [%]	inhibition [2] [%]
c1ccc(Cn2nnc3c(NC4CC4)nc(-c4ccccc4)nc32)cc1	11.3	< 50	< 50
Fc1ccccc1Cn1nnc2c(NC3CCCC3)nc(-c3ccccc3)nc21	6.7	< 50	< 50
CCCNc1nc(-c2ccccc2)nc2c1nnn2Cc1ccccc1	37	< 50	< 50
CCCCNc1nc(-c2ccccc2)nc2c1nnn2Cc1ccccc1C(F)(F)F	6.5	< 50	< 50
CC(O)CNc1nc(-c2ccccc2)nc2c1nnn2Cc1ccccc1C(F)(F)F (stereo not given)		< 50	< 50
FC(F)(F)c1ccccc1Cn1nnc2c(NC3CCCCC3)nc(-c3ccccc3)nc21	6.8	< 50	< 50
CC(O)CNc1nc(-c2ccccc2)nc2c1nnn2Cc1ccccc1Cl (stereo not given)	32	< 50	< 50
CCCCCCNc1nc(-c2ccccc2)nc2c1nnn2Cc1ccccc1Cl	31	< 50	< 50
Clc1ccccc1Cn1nnc2c(NC3CC3)nc(-c3ccccc3)nc21	11	< 50	< 50
CCCNc1nc(-c2ccccc2)nc2c1nnn2Cc1ccccc1C(F)(F)F		< 50	< 50
FC(F)(F)c1ccccc1Cn1nnc2c(NC3CCCC3)nc(-c3ccccc3)nc21	0.6	< 50	< 50
Clc1ccccc1Cn1nnc2c(NC3CCCCC3)nc(-c3ccccc3)nc21	34	< 50	< 50
CCNc1nc(-c2ccccc2)nc2c1nnn2Cc1ccccc1	91	< 50	< 50
Fc1ccccc1Cn1nnc2c(NC3CCCCC3)nc(-c3ccccc3)nc21	1.15	< 50	< 50
c1ccc(Cn2nnc3c(NC4CCCC4)nc(-c4ccccc4)nc32)cc1	11	< 50	< 50
FC(F)(F)c1ccccc1Cn1nnc2c(NC3CC3)nc(-c3ccccc3)nc21	7.8	< 50	< 50
CNc1nc(-c2ccccc2)nc2c1nnn2Cc1ccccc1	353	< 50	< 50
CNc1nc(-c2ccccc2)nc2c1nnn2Cc1ccccc1C(F)(F)F	14.9	< 50	< 50
CCNc1nc(-c2ccccc2)nc2c1nnn2Cc1ccccc1C(F)(F)F		< 50	< 50
Clc1ccccc1Cn1nnc2c(NC3CCC3)nc(-c3ccccc3)nc21	24	< 50	< 50
CNc1nc(-c2ccccc2)nc2c1nnn2Cc1ccccc1Cl	191	< 50	< 50
CCCCCCNc1nc(-c2ccccc2)nc2c1nnn2Cc1ccccc1C(F)(F)F		< 50	< 50
CCCCCCNc1nc(-c2ccccc2)nc2c1nnn2Cc1ccccc1	13.2	< 50	< 50
CC(O)CNc1nc(-c2ccccc2)nc2c1nnn2Cc1ccccc1 (stereo not given)	7.5	< 50	< 50
c1ccc(Cn2nnc3c(NC4CCC4)nc(-c4ccccc4)nc32)cc1	5	< 50	< 50
Clc1ccccc1Cn1nnc2c(NC3CCCC3)nc(-c3ccccc3)nc21	9	< 50	< 50

The next lines start with the values.

Ki (Adenosine receptor A1) [nM]	inhibition [1] [%]	inhibition [2] [%]	Structure (SMILES)
4.8	< 50	< 50	CC(O)CNc1nc(-c2ccccc2)nc2c1nnn2Cc1ccccc1F (stereo not given)
11	< 50	< 50	CCCCNc1nc(-c2ccccc2)nc2c1nnn2Cc1ccccc1
25	< 50	< 50	CNc1nc(-c2ccccc2)nc2c1nnn2Cc1ccccc1F
38	< 50	< 50	OCCNc1nc(-c2ccccc2)nc2c1nnn2Cc1ccccc1
	< 50	< 50	OCCNc1nc(-c2ccccc2)nc2c1nnn2Cc1ccccc1C(F)(F)F
15	< 50	< 50	Fc1ccccc1Cn1nnc2c(NC3CC3)nc(-c3ccccc3)nc21
33	< 50	< 50	OCCCNc1nc(-c2ccccc2)nc2c1nnn2Cc1ccccc1Cl
3.7	< 50	< 50	OCCCNc1nc(-c2ccccc2)nc2c1nnn2Cc1ccccc1F
101	< 50	< 50	CCCNc1nc(-c2ccccc2)nc2c1nnn2Cc1ccccc1Cl
463	< 50	< 50	CCNc1nc(-c2ccccc2)nc2c1nnn2Cc1ccccc1Cl
25	< 50	< 50	CCCCCCNc1nc(-c2ccccc2)nc2c1nnn2Cc1ccccc1F
147	< 50	< 50	OCCCNc1nc(-c2ccccc2)nc2c1nnn2Cc1ccccc1C(F)(F)F
11	< 50	< 50	CCNc1nc(-c2ccccc2)nc2c1nnn2Cc1ccccc1F
3.2	< 50	< 50	CCCNc1nc(-c2ccccc2)nc2c1nnn2Cc1ccccc1F
54	< 50	< 50	OCCNc1nc(-c2ccccc2)nc2c1nnn2Cc1ccccc1F
4.3	< 50	< 50	CCCCNc1nc(-c2ccccc2)nc2c1nnn2Cc1ccccc1F
79	< 50	< 50	CCCCNc1nc(-c2ccccc2)nc2c1nnn2Cc1ccccc1Cl
21.4	< 50	< 50	OCCCNc1nc(-c2ccccc2)nc2c1nnn2Cc1ccccc1
116	< 50	< 50	OCCNc1nc(-c2ccccc2)nc2c1nnn2Cc1ccccc1Cl
